The nature of this experiment: Inhibition of collagenase type 5. In short, it runs like this:
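Collagenase type V ([…]) with a 20 µg/mL enzyme solution is preincubated with samples in 4% MeOH at 37 °C for 10 min. Fluorogenic substrate MOCAc-Pro-Leu-Gly-Leu-A2pr(Dnp)-Ala-Arg-NH2 (5 µM solution) is then added. Fluorescence (ex 320, em 405 nm) is read during 1 h at 37 °C. Phosphoramidon is the positive control.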

The record followed here is ChEMBL document CHEMBL1158774, “Collagenase inhibitory quinic acid esters from Ipomoea pes-caprae” (J Nat Prod, 2005).

Take `COC(=O)[C@@]1(O)C[C@@H](O)[C@H](OC(=O)/C=C/c2ccc(O)c(O)c2)[C@H](OC(=O)/C=C/c2ccc(O)c(O)c2)C1` [3,4-O-TRANS-CAFFEOYLQUINIC ACID METHYL ESTER]: the IC50 (usually the concentration at which inhibition is half-maximal) worked out at 16.2 µM. This counts as double-digit micromolar. In turn, `COC(=O)[C@]1(O)C[C@@H](O)[C@@H](OC(=O)/C=C/c2ccc(O)c(O)c2)[C@H](OC(=O)/C=C/c2ccc(O)c(O)c2)C1` showed an IC50 of 26.6 µM. This IC50 lies about 1.6-fold higher than the previous one. The value for `O=C(/C=C/c1ccc(O)c(O)c1)O[C@@H]1[C@H](O)C[C@@](O)(C(=O)O)C[C@H]1OC(=O)/C=C/c1ccc(O)c(O)c1` was 37.2 µM; that for `CC(C)C[C@H](NP(=O)(O)O[C@@H]1O[C@@H](C)[C@H](O)[C@@H](O)[C@H]1O)C(=O)N[C@@H](Cc1c[nH]c2ccccc12)C(=O)O` [PHOSPHORAMIDON] was 0.6 µM.

For the molecule `O=C(O)/C=C/c1ccc(O)c(O)c1` [CAFFEIC ACID], half-maximal inhibition (IC50) required 82.7 µM. As for `COC(=O)[C@]1(O)C[C@@H](OC(=O)/C=C/c2ccc(O)c(O)c2)[C@@H](O)[C@H](OC(=O)/C=C/c2ccc(O)c(O)c2)C1`, the figure is 5.8 µM. Regarding `O=C(/C=C/c1ccc(O)c(O)c1)O[C@@H]1[C@H](OC(=O)/C=C/c2ccc(O)cc2)C[C@@](OC(=O)/C=C/c2ccc(O)cc2)(C(=O)O)C[C@H]1OC(=O)/C=C/c1ccc(O)c(O)c1`, half-maximal inhibition (IC50) required 14.2 µM. In turn, `O=C(O)[C@]1(O)C[C@@H](O)[C@@H](O)[C@H](O)C1` [QUINIC ACID] came in with an IC50 greater than 500 µM. Take `O=C(/C=C/c1ccc(O)c(O)c1)O[C@@H]1C[C@](O)(C(=O)O)C[C@@H](OC(=O)/C=C/c2ccc(O)c(O)c2)[C@H]1OC(=O)/C=C/c1ccc(O)cc1`: the midpoint of inhibition, the IC50, lay at 19.1 µM.

On to `O=C(/C=C/c1ccc(O)c(O)c1)O[C@@H]1C[C@](O)(C(=O)O)C[C@@H](OC(=O)/C=C/c2ccc(O)c(O)c2)[C@H]1O`, for which the IC50 amounted to 23.6 µM.
